Test results taken from ChEMBL document CHEMBL4350955, “Novel Chemical Series of 5-Lipoxygenase-Activating Protein Inhibitors for Treatment of Coronary Artery Disease” (J Med Chem, 2019).
≈ marks a conversion by molar mass, not a printed value.

Experiments:
[1] = Distribution coefficient between octanol and sodium phosphate buffer, logD of the compound in pH 7.4 buffer by LC-MS/MS-based shake flask method
[2] = biological target: T1, Arachidonate 5-lipoxygenase-activating protein (Homo sapiens, UniProt P20292); assay: Inhibition of [3H]MK0591 binding to human FLAP expressed in […] cell membranes measured after 60 to 80 mins by scintillation counting method
T1 sequence (P20292 whole entry): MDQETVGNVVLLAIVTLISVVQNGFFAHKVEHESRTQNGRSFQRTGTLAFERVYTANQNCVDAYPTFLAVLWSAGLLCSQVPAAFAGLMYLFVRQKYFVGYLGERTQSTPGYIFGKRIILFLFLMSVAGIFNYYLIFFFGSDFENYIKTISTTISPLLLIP

[3] = Intrinsic clearance in cryopreserved human hepatocytes assessed as per million cells at 1 uM measured up to 60 mins by LC-MS/MS analysis; format: ADME, cell-based, Hepatocyte; settings: read-out: CLH
[4] = biological target: Voltage-gated inwardly rectifying potassium channel KCNH2 (Homo sapiens, UniProt Q12809); assay: Inhibition of human ERG by high-throughput electrophysiology assay
Chain of Voltage-gated inwardly rectifying potassium channel KCNH2 (Q12809 whole entry): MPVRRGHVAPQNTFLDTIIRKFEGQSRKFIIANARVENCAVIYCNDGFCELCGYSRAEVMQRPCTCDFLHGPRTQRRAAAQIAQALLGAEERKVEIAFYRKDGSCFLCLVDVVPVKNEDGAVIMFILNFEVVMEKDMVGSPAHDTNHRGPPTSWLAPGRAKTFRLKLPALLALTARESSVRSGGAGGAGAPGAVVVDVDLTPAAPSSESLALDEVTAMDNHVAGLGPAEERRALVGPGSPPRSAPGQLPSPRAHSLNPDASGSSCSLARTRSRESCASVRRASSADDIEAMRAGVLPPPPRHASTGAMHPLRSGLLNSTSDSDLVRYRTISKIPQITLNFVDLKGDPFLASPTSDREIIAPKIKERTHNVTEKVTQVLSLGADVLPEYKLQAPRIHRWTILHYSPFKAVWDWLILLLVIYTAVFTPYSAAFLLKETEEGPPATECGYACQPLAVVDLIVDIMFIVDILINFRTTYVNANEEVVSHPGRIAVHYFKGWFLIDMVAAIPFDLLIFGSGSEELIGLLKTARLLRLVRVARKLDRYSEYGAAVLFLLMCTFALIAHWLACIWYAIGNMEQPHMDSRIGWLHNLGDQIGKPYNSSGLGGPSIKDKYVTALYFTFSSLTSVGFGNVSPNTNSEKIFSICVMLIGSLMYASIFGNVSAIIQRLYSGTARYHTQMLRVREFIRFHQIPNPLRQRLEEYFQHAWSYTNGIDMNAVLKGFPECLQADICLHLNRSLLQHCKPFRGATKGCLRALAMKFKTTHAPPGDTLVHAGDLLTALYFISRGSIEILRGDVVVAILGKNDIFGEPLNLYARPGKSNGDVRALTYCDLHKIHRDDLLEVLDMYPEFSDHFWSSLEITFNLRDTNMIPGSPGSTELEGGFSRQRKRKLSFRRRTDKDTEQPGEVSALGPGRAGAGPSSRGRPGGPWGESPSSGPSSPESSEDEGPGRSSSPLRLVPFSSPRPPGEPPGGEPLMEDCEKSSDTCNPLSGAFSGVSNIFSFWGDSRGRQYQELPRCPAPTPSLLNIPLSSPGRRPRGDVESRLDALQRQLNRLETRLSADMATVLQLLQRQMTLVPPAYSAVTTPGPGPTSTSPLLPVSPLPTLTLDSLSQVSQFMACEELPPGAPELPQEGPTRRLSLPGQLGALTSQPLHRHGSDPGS

[5] = biological target: T1, Arachidonate 5-lipoxygenase-activating protein; assay: (§1) Inhibition of FLAP in human whole blood assessed as reduction in calcium ionophore-stimulated LTB4 production preincubated for 30 mins followed by calcium ionophore stimulation and measured after 20 mins by EIA; format: tissue-based
physchem = settings: phosphate buffer, pH 7.4
CYP450 = CYP450 (Homo sapiens, UniProt P04798+P05177+P05181+P08684+P10632+P10635+P11509+P11712+P13584+P20813+P20815+P20853+P24462+P24903+P33260+P33261+P51589+P78329+P98187+Q02928+Q08477+Q16678+Q16696+Q5TCH4+Q6VVX0+Q7Z449+Q8TAV3+Q96SQ9+Q9HB55); assay: Inhibition of CYP450 assessed as maximum reduction in metabolite formation using coumarin based substrate by fluorescence assay; format: ADME, protein assay; settings: probe coumarin based substrate
[6] = Apparent permeability across apical to basolateral side in human Caco2 cells; settings: Caco-2
Homo sapiens = assay: Suppression of calcium ionophore-stimulated LTB4 production in CAD patient whole blood at 100 mg administered daily during phase 2 study for 12 weeks by ELISA relative to baseline; format: functional
[7] = biological target: T2, Arachidonate 5-lipoxygenase-activating protein (Homo sapiens) (UniProt P20292); assay: as §1; format: tissue-based
T2 sequence (whole entry): T1 sequence (P20292 whole entry)

[8] = Protein binding in Sprague-Dawley rat plasma assessed as unbound fraction by LC-MS based equilibrium dialysis analysis; format: ADME, cell-free
[9] = Clearance in po or iv dosed Sprague-Dawley rat; format: ADME, organism-based; settings: in vivo
[10] = Volume of distribution at steady state in po or iv dosed Sprague-Dawley rat; format: ADME, organism-based; settings: in vivo, read-out: Vdss
[11] = Protein binding in human plasma assessed as unbound fraction by LC-MS based equilibrium dialysis analysis; format: ADME, cell-free
[12] = Half-life in po or iv dosed Sprague-Dawley rat; format: ADME, organism-based; settings: in vivo
[13] = Bioavailability in po dosed Sprague-Dawley rat; format: ADME, organism-based; settings: in vivo
[14] = biological target: T2, Arachidonate 5-lipoxygenase-activating protein (Homo sapiens); assay: (§2) Inhibition of FLAP in human whole blood assessed as reduction in calcium ionophore-stimulated LTB4 production preincubated for 4 hrs followed by calcium ionophore stimulation and measured after 20 mins by EIA; format: tissue-based
[15] = biological target: T1, Arachidonate 5-lipoxygenase-activating protein; assay: as §2; format: tissue-based
Cytochrome P450 2C9 = Cytochrome P450 2C9 (Homo sapiens, UniProt P11712); assay: Inhibition of recombinant human CYP2C9 expressed in Escherichia coli assessed as maximum reduction in metabolite formation using coumarin based substrate by fluorescence assay; format: ADME
Chain of Cytochrome P450 2C9 (P11712 whole entry): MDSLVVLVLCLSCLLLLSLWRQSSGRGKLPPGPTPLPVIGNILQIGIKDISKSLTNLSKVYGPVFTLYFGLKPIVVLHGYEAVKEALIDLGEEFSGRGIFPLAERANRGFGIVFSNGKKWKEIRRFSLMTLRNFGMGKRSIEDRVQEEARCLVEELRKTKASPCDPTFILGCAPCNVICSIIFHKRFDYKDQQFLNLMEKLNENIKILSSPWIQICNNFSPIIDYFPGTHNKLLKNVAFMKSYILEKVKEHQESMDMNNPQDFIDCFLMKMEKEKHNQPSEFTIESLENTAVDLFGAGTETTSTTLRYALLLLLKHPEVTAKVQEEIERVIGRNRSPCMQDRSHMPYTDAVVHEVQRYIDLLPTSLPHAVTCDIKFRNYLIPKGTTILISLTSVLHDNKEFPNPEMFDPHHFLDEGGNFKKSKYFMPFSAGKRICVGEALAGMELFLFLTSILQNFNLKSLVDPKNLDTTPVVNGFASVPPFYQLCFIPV

[16] = Metabolic stability in human hepatocytes assessed as parent compound remaining; format: ADME, cell-based, Hepatocyte
hERG (KCNH2) = hERG (KCNH2) (Homo sapiens, UniProt Q12809); assay: Inhibition of human ERG at 10 uM high-throughput electrophysiology assay relative to control
Chain of hERG (KCNH2) (Q12809 whole entry): as the sequence (Q12809 whole entry) above

[17] = Genotoxicity in Salmonella typhimurium by Ames test; format: toxicity; settings: salmonella enterica subsp. enterica serovar typhimurium
Procedure, shortened: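 Two-strain Salmonella Ames test, with and without metabolic activation by rat liver S9 fraction; applied to amino pyrazole building blocks present in the series.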

Cytochrome P450 3A4 = Cytochrome P450 3A4 (Homo sapiens, UniProt P08684); assay: Inhibition of recombinant human CYP3A4 expressed in Escherichia coli assessed as maximum reduction in metabolite formation using coumarin based substrate by fluorescence assay
Chain of Cytochrome P450 3A4 (P08684 whole entry): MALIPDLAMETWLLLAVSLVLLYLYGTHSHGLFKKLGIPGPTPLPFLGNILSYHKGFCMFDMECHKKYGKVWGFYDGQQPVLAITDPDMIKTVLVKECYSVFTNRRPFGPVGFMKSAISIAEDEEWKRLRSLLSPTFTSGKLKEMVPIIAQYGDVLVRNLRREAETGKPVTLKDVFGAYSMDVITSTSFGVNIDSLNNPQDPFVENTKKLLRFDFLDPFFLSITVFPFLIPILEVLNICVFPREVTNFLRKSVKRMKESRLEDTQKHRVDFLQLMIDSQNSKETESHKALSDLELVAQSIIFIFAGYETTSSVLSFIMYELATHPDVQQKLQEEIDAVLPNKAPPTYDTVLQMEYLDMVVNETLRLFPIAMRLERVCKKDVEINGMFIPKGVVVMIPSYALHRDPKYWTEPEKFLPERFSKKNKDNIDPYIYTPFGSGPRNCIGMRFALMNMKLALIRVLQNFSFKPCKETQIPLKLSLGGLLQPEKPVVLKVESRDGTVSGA

Cytochrome P450 1A2 = Cytochrome P450 1A2 (Homo sapiens, UniProt P05177); assay: Inhibition of recombinant human CYP1A2 assessed as maximum reduction in metabolite formation using coumarin based substrate by fluorescence assay; format: ADME
Chain of Cytochrome P450 1A2 (P05177 whole entry): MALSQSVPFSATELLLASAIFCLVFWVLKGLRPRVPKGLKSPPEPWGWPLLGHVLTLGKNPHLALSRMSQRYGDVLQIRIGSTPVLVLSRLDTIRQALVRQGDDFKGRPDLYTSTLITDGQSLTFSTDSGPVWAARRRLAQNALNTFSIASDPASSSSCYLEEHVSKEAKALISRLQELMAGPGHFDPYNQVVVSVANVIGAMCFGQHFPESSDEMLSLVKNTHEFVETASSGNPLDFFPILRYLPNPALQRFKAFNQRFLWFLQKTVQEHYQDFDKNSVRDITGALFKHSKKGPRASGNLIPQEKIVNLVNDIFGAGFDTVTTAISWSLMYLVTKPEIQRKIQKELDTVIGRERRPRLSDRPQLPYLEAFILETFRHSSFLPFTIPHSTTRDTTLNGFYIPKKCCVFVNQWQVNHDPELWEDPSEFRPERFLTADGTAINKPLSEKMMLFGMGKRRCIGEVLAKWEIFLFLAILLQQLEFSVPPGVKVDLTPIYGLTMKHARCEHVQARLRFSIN

Structure (SMILES) | logD [1] | IC50 [2] [nM] | hepatocyte CLint at 1 µM [3] [µL/min/1e6 cells] | IC50 [4] [nM] | IC50 [5] [nM] | solubility at 24 h (physchem) [µM] | Papp A→B [6] [×10⁻⁶ cm/s] | fpIC50 [7] | fraction unbound [8] | clearance [9] [mL/min/kg] | Vd [10] [L/kg] | fraction unbound [11] | half-life [12] [h] | bioavailability [13] [%] | IC50 (Cytochrome P450 2C9) [nM] | Stability [16] [%] | further results
Cc1nn(C)cc1NC(=O)[C@@H]1CCCC[C@H]1C(=O)c1ccc(-c2cc[nH]n2)cc1 (racemic) | 2.6 | 79.4 | < 4 | > 12600 | 501 | 92 (≈ 36 µg/mL) | 26 | – | – | – | – | – | – | – | – | – | IC50 (CYP450): > 20000 nM
C[C@H](C#Cc1ccc(Cc2ccc(F)cc2)s1)N(O)C(N)=O [ATRELEUTON] | – | – | – | – | – | – | – | – | – | – | – | – | – | – | – | – | inhibition (INH) (Homo sapiens): 80%
O=C(Nc1cnn2cccnc12)[C@@H]1CCCC[C@H]1C(=O)c1ccc(-c2cc[nH]n2)cc1 | 2.9 | 31.6 | 5 | > 31600 | 39.8 | 60 (≈ 24.9 µg/mL) | 12 | 8.4 | – | – | – | – | – | – | – | – | IC50 (CYP450): > 20000 nM
Cc1nn(C)cc1NC(=O)[C@@H]1CCCC[C@H]1C(=O)c1ccc(-c2cc[nH]n2)cc1F (racemic) | 2.9 | 126 | 14 | > 12600 | 63.1 | 500 (≈ 205 µg/mL) | 34 | 8 | 0.11 | 13.3 | 1.1 | 0.14 | 1.2 | 85 | – | – | IC50 (CYP450): > 20000 nM
CC(C)(CNC(=O)[C@@H]1CCCC[C@H]1C(=O)c1ccc(-c2cc[nH]n2)cc1)S(C)(=O)=O | 2.1 | 63.1 | – | – | – | – | – | – | – | – | – | – | – | – | – | – | fpIC50 [14]: 7.4; IC50 [15]: 126 nM
Cc1cc(-c2ccc(C(=O)[C@@H]3CCCC[C@H]3C(=O)Nc3cn(C)nc3C(N)=O)cc2)n[nH]1 | 3.1 | – | 12 | > 31600 | – | 60 (≈ 26.1 µg/mL) | 22 | – | 0.024 | 5.5 | 0.64 | 0.076 | 1.4 | 40 | 10000 | 79 | –
Cn1ncc(NC(=O)[C@@H]2C[C@@H]3C[C@@H]3C[C@H]2C(=O)c2ccc(-c3cc[nH]n3)cc2)c1C(F)(F)F | 3.7 | 12.6 | 12 | – | 50.1 | 63 (≈ 28.8 µg/mL) | 59 | 8.5 | 0.04 | 9.8 | 1.1 | 0.066 | 1.4 | 100 | 5010 | – | –
Cn1ncc(NC(=O)[C@@H]2CCCC[C@H]2C(=O)c2ccc(-c3cc[nH]n3)cc2)c1C(F)(F)F | 3.6 | 39.8 | 7 | – | 50.1 | 80 (≈ 35.6 µg/mL) | 59 | 8.4 | 0.042 | 4.8 | 0.97 | 0.075 | 3 | 100 | 6310 | 83 | inhibition at 10 µM (hERG (KCNH2)): 32%
Cc1cc(-c2ccc(C(=O)[C@@H]3CCCC[C@H]3C(=O)Nc3cn(C)nc3C(F)F)cc2)n[nH]1 | 3.5 | 10 | – | – | 63.1 | – | – | 8.5 | – | – | – | – | – | – | – | – | Activity [17]: Toxic
Cc1cc(-c2ccc3c([C@@H]4CCCC[C@H]4C(=O)Nc4cn(C)nc4C(N)=O)noc3c2)n[nH]1 | 3.4 | 79.4 | 13 | > 31600 | – | 27 (≈ 12.1 µg/mL) | 7 | – | – | – | – | – | – | – | 7940 | 68 | fpIC50 [14]: 8.5; IC50 [15]: 63.1 nM
Cn1cc(NC(=O)[C@@H]2CCCC[C@H]2C(=O)c2ccc(-c3cc[nH]n3)cc2)c(C(F)(F)F)n1 | – | 25.1 | 12 | – | 50.1 | – | – | 8.5 | 0.054 | 6.8 | 1 | 0.063 | 1.6 | 62 | – | 62 | –
Cc1cc(-c2ccc(C(=O)[C@@H]3CCCC[C@H]3C(=O)Nc3cn(C)nc3C#N)cc2)n[nH]1 | 3.5 | – | 6 | – | – | 25 (≈ 10.4 µg/mL) | 27 | 8.5 | – | – | – | – | – | – | 7940 | – | Activity [17]: Non-Toxic; inhibition at 10 µM (hERG (KCNH2)): 23%
Cc1cc(-c2ccc3c([C@@H]4C[C@H]5C[C@H]5C[C@H]4C(=O)Nc4cn(C)nc4C(N)=O)noc3c2)n[nH]1 | 3.5 | 39.8 | 16 | – | – | 12 (≈ 5.51 µg/mL) | 23 | – | – | – | – | – | – | – | – | 69 | fpIC50 [14]: 8.5; IC50 [15]: 126 nM; IC50 (Cytochrome P450 3A4): 3160 nM; inhibition at 10 µM (hERG (KCNH2)): 12%
Cc1cc(-c2ccc(C(=O)[C@@H]3CCCC[C@H]3C(=O)Nc3cn(C)nc3C(N)=O)c(F)c2)[nH]n1 | 3.5 | – | 18 | > 31600 | – | 31 (≈ 14 µg/mL) | 17 | 8.3 | – | – | – | – | – | – | – | – | IC50 (Cytochrome P450 3A4): 6310 nM
Cn1cc(NC(=O)[C@@H]2C[C@@H]3C[C@@H]3C[C@H]2C(=O)c2ccc(-c3cc[nH]n3)cc2)c(C(F)(F)F)n1 | 3.7 | 12.6 | 13 | – | 25.1 | 27 (≈ 12.4 µg/mL) | 57 | 9 | – | – | – | – | – | – | – | 76 | IC50 (Cytochrome P450 3A4): 3980 nM
CC(C)(O)CNC(=O)c1cnc(NC(=O)[C@@H]2CCCC[C@H]2C(=O)c2ccc(-c3cc[nH]n3)cc2)cn1 (racemic) | 3.2 | 15.8 | 4 | – | – | 111 (≈ 54.5 µg/mL) | 3 | – | – | – | – | – | – | – | – | – | IC50 (Cytochrome P450 1A2): 10000 nM; fpIC50 [14]: 8.3; IC50 [15]: 100 nM; inhibition at 10 µM (hERG (KCNH2)): 22%
